# A selection: hits, their analogues and other compounds. The true share with any hit is near 1.8%.
# 697 NFkB inh – inhibitors of PMA/ionomycin-induced NF-kB reporter, 697 cells, primary screen, B-cell NF-kB inhibitor project, cell-based, luminescence, uHTS. 697 B-cell NF-kB luciferase reporter, 16 h. inhibition, % at 4 µM. actives 0.33% (n = 330,000). AID 435022, 2010; in the data active = inhibition above about 35%
# NR2E3 ag-1 – inhibitors of NR2E3-RetCOR corepressor binding, primary screen, NR2E3 agonist project, biochemical, TR-FRET, GST-NR2E3, biotin-RetCOR. 1536-well. Photoreceptor-specific nuclear receptor (Homo sapiens), Q9Y5X4. inhibition of corepressor binding, % at 4.78 µM. AID 2300, 2010. actives 0.12% (n = 320,000);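 active = percent inhibition above the cutoff of mean plus 3 SD of all tested compounds, set per screening campaign, cut at about 20% in these data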;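 also: 0% = DMSO wells and 100% = biotin wells as full block of FRET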
# Target sequence (Q9Y5X4 whole entry, looked up): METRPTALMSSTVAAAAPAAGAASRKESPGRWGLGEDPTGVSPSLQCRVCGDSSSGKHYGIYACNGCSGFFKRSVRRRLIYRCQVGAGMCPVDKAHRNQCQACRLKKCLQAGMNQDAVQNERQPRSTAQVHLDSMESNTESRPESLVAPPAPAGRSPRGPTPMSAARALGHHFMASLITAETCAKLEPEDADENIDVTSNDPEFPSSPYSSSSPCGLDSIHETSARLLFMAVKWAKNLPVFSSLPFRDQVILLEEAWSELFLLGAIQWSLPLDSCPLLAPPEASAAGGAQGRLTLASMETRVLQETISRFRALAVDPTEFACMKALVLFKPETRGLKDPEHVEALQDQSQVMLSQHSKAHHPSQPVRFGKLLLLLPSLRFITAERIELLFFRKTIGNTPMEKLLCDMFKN
#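 Test system: GST-NR2E3 and biotin-RetCOR proteins | Quantity: 1.35 nM GST-tagged NR2E3 final | Medium: Tris pH 7.5 | Also added: 7 nM biotin-RetCOR | Dosing: Compound at 4.8 µM, single dose | Timing: 5 h at 4 °C | Detection: Time-resolved FRET | Read-out basis: Percent inhibition | Benchmarks: Biotin wells as high control, 0.6% DMSO wells as low control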
# GalR3 antagonist – GalR3 antagonists in HEK293 cells, primary screen, cell-based, fluorescence readout | Galanin receptor type 3 (Homo sapiens), O60755 | HEK293 GalR3-CNG cAMP membrane potential fluorescence; galR3 body fused to GalR1 C-terminus | inhibition, % at 3 µM | actives 0.44% (n = 360,000);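 active = inhibition above the screen-wide average plus 3 SD, cut at about 13% in these data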;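 also: forskolin and galanin both at EC90 stimulate the cells; cAMP rise reported by CNG channel membrane potential dye signal; 0% = forskolin plus galanin with DMSO and 100% = forskolin alone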
# Target sequence (O60755 1-299 limits assumed): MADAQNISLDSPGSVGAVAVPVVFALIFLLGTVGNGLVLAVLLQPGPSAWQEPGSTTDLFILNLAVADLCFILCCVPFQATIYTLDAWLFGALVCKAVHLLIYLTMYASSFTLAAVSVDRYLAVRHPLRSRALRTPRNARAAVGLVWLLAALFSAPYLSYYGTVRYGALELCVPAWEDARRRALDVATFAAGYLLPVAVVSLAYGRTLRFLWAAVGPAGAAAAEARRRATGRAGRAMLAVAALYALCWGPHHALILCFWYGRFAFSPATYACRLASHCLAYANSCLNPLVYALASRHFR
# NR2E3 ag-2 – NR2E3 agonists in two-hybrid cells, primary screen, cell-based, luminescence, CHO-S, Gal4-NCOR/VP16-NR2E3 | actives 0.35% (n = 360,000) | luciferase | inhibition of corepressor binding, % at 3.98 µM | Photoreceptor-specific nuclear receptor (Homo sapiens), Q9Y5X4 | AID 602229, 2012;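 active = inhibition above the mean of all tested compounds plus 3 SD, cut at about 70% in these data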;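 also: 0% = DMSO with NR2E3 transfected cells and 100% = cells lacking NR2E3 construct; higher means lower luciferase signal from less NR2E3 corepressor binding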
# Gli-Sufu block – Gli-Sufu pathway antagonists, primary screen, luciferase luminescence, Sufu-KO-LIGHT cells, uHTS; Sufu-KO-LIGHT fibroblasts, Gli luciferase reporter luminescence; inhibition, % at 5 µM; actives 0.74% (n = 340,000);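 active = inhibition above about 55%, limit read from the data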;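 also: 0% = DMSO-treated cells and 100% = wells with medium but no cells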
# Jurkat NFkB inh – inhibitors of induced NF-kB luciferase reporter, primary screen, TCR NF-kB activation inhibitor project, cell-based, luminescence, uHTS; Jurkat, PMA/ionomycin-induced NF-kB luciferase reporter; inhibition, % at 4 µM; actives 0.53% (n = 330,000); AID 435003, 2010; in the data active = inhibition above about 50%
# Jurkat NFkB conf – PMA/ionomycin-induced NF-kB reporter inhibitors, Jurkat retest, confirmation, T-cell NF-kB inhibitor project, cell-based, luminescence, single concentration. shares compounds with Jurkat NFkB inh. Jurkat NF-kB luciferase, 16 h. inhibition, % at 4 µM. actives 27% (n = 2,700). AID 435020, 2010;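 active = inhibition reaching about 45% at 4 µM in either replicate, limit read from the data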;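 also: plate controls were PMA/ionomycin stimulated DMSO wells for no effect and unstimulated DMSO wells for full effect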
# * hit, by the source's call; · = no result shown.
SMILES,697 NFkB inh,NR2E3 ag-1,GalR3 antagonist,NR2E3 ag-2,Gli-Sufu block,Jurkat NFkB inh,Jurkat NFkB conf
C[C@H](O)[C@@H]1C(=O)N2CCc3c([nH]c4c(-c5ccccc5)cccc34)[C@@H]2C[C@@H]1N(C)CC1CCCCC1,·,·,-2.1,·,·,·,·
COCCN(Cc1cc2cc(C)cc(C)c2nc1Cl)C(=O)Nc1ccccc1,-27.6,-4.0,-5.1,-41.6,-3.9,46.9,·
C/C(=C\c1ccc2c(c1)OCO2)C1Nc2cccc3cccc(c23)N1,-82.1,0.5,-8.6,-10.6,6.4,10.9,·
COc1cc2cnc(-c3ccccc3)cc2cc1OC,0.0,·,-3.9,-60.1,-7.9,-4.3,·
COc1cccc(N2CCN(C(=O)c3ccc(CS(=O)c4ccc(Cl)cc4)o3)CC2)c1 (configuration not stated),0.0,2.0,3.2,-1.8,20.4,51.3*,14.2
CCOC(=O)C1=NN(c2ccc(Cl)cc2)C(=O)C1,19.1,1.6,-5.1,-120.7,-3.4,-64.8,·
Cc1nc2ccccc2c(=O)n1NC(=O)/C=C/c1ccc(Br)cc1,24.1,8.2,-4.8,18.9,-10.5,3.0,·
COc1ccc(/C=N/NC(=O)CCn2cnc(-c3ccccc3)c2-c2ccccc2)cc1OC,-32.6,3.0,-3.2,-5.8,5.4,63.9*,20.4
Cc1ccc(S(=O)(=O)Cc2ccc(C(=O)N3CCN(c4cccc(C)c4C)CC3)o2)cc1,-33.2,-0.5,·,20.2,-4.0,57.5*,52.2*
Cc1cc(NC(=O)CSc2nnc(-c3ccccc3)c(-c3ccccc3)n2)no1,4.0,-1.6,-4.0,7.0,-2.8,59.9*,12.9
CCOc1ccc(NC(=O)c2ccc(CNc3c(NC4CCCCC4)c(=O)c3=O)cc2)cc1,12.0,3.3,3.5,-5.5,·,5.7,·
CC(=O)N1c2ccc(S(=O)(=O)N3CCC(C(=O)Nc4cccc(C)c4)CC3)cc2CC1C (configuration not stated),-6.6,-2.5,-4.9,32.5,4.9,13.8,·
Cc1cc(/C=C(\C#N)C(=O)NCc2cccs2)c(C)[nH]1,3.9,2.6,-7.9,-2.1,-14.0,0.0,·
COc1cc(C2C(C#N)=C(N)Oc3cc(N(C)C)ccc32)cc2c1OCO2 (configuration not stated),-107.2,2.0,-5.0,-12.3,45.5,67.3*,48.1*
O=C(Nc1cc(Br)ccc1O)c1cc(-c2ccccc2)on1,-181.1,·,-10.5,-37.5,2.7,-32.3,·
COc1ccc(OC)c(NS(=O)(=O)c2ccc(N3CCCC3=O)cc2)c1,0.6,6.3,-8.1,4.7,44.8,54.5*,55.4*
COC(=O)[C@]12C[C@H](CC(=O)NCCCN3CCCC3=O)C(=O)N(Cc3ccccc3)C1=C[C@H](C1CCCC1)O[C@@H]2C,·,·,-2.7,·,·,·,·
CSc1nccc(N/N=C/c2ccccc2)n1,-135.7,2.8,-5.5,-169.1,-56.5,-159.7,-66.9
Cc1cccc(N2CCN(C(=O)c3ccc4[nH]c(C)c(C)c4c3)CC2)c1C,-36.9,·,-2.8,-12.1,-4.1,56.2*,52.5*
CN(c1cccnc1)c1ccc(NC(=O)Cc2c[nH]c3ccccc23)cc1-c1ccc(F)c(F)c1,·,·,-7.1,·,·,·,·
CC(C)C(=O)c1cn(CC(=O)NCc2ccco2)c2ccccc12,-29.6,0.1,-1.4,-15.3,-22.6,-30.1,·
CC(C)(C)c1ccc(C(=O)Nc2ccc(F)cc2)s1,9.4,-3.2,2.3,-0.2,-89.6,-184.5,-171.2
CCOC(=O)c1[nH]c(C)c(/C(O)=C2\C(=O)C(=O)N(CCCN3CCOCC3)C2c2cccs2)c1C (configuration not stated),-25.1,-1.2,-1.8,-35.7,-3.9,54.8*,11.9
CCCCS(=O)(=O)N1C2=NC(C(=O)OCC)=C(C(=O)OCC)C3N(Cc4ccc(C#N)cc4)c4ccccc4[C@]23C[C@H]1C(=O)OC (some centres not stated),·,·,-7.4,·,·,·,·
Cc1ccc(COn2c(-c3ccc(Cl)cc3)nc3ccc([N+](=O)[O-])cc32)cc1,-168.4,-0.5,-7.0,-95.6,-105.1,-148.1,·
SMILES,697 NFkB inh,NR2E3 ag-1,GalR3 antagonist,NR2E3 ag-2,Gli-Sufu block,Jurkat NFkB inh,Jurkat NFkB conf
O=c1c2ccccc2oc2ccc(NCCCN3CCOCC3)cc12,-101.9,-2.2,-8.0,-58.0,-55.5,-113.7,·
COc1ccc(C(=O)CCNc2ccc(F)cc2)cc1,-118.6,0.4,-5.5,-25.1,-48.1,70.4*,-27.4
O=C1NC[C@@H](CCCCN2C[C@H](Cc3ccc(O)cc3)N(CCc3ccccc3)C(=O)C2=O)N(CCc2ccccc2)C1=O,·,·,0.0,-16.3,·,·,·
Cc1cc(C)c(C#N)c(SCc2nnc(-c3ccccc3[N+](=O)[O-])o2)n1,-221.8,3.5,8.8,-96.3,-88.9,-183.7,-123.8
CCN(CC)c1ccc(/C=N/NC(=O)c2ccc3nc[nH]c3c2)c(O)c1,-17.6,0.9,·,-9.8,5.7,54.5*,5.9
Clc1cccc(C[n+]2cc(-c3ccccc3)n3c2CCC3)c1,-22.6,3.5,2.9,-5.7,47.8,12.4,·
COc1cc2c(cc1OC)CN(C(=O)c1ccc3nc[nH]c3c1)CC2,-4.2,1.5,-6.5,-24.6,-16.7,60.8*,22.2
C[C@H](O)[C@@H]1CN2CCc3ccc(-c4ccc5c(c4)OCO5)cc3[C@@H]2C[C@@H]1N(C)C(=O)NC1CCCCC1,·,·,-8.2,·,·,·,·
CCN(CC)CC(=O)Nc1ccc(-c2nc3cc(NC(=O)CN(CC)CC)ccc3o2)cc1,-21.0,1.8,-5.6,-26.8,-19.7,-55.3,·
CN1CCCC1CCNc1ccc2c(=O)c3ccccc3oc2c1 (configuration not stated),-160.7,6.8,-5.8,-75.5,-15.6,-217.6,-37.6
COC(=O)c1ccc(C(=O)NC2CCCc3c2cnn3-c2cc(F)cc(F)c2)nc1 (configuration not stated),-70.9,1.1,3.1,-24.4,-0.9,52.0*,32.2
C#CCN(Cc1cccc(F)c1)C(=O)c1nnc2c3ccccc3n(S(=O)(=O)c3ccc(C)cc3)c2n1,·,·,-3.4,·,·,·,·
C[C@H](c1ccccc1)N1C[C@@H](COCc2ccccc2)Oc2cccc(N3CCCCC3)c2S1(=O)=O,·,·,11.4,·,·,·,·
COc1cccc(N2CCN(C(=O)c3cn(Cc4ccccc4)nc3-c3cccnc3)CC2)c1,-45.5,-1.4,-0.6,-97.1,2.4,60.5*,40.4
